# High-throughput results as filed in PubChem.
# A selection: hits, their analogues and other compounds. The true share with any hit is near 2.5%.
# TbMetRS inhib – T. brucei MetRS inhibitors, primary screen, biochemical, luminescence; methionyl-tRNA synthetase (Trypanosoma brucei brucei); purified T. brucei MetRS, ATP depletion, Kinase-Glo luminescence; inhibition, % at 11.9 µM; 360,000 compounds, 0.4% hits;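 active = inhibition above a per-plate cutoff of the control wells' mean inhibition plus 3 SD, cut at about 5.5% in these data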;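 note: 0% = DMSO wells median and 100% = median of wells with control inhibitor compound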
#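 Test system: purified T. brucei MetRS enzyme. Also added: ATP, methionine and E. coli bulk tRNA substrates. Compound: 11.9 µM single point. Schedule: 15 min enzyme-compound preincubation, 2 h reaction, 10 min detection, 25 °C. Signal: luciferase luminescence of residual ATP, Kinase-Glo. Evaluation: percent inhibition versus plate control medians. Controls: DMSO wells, low control.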
# NALP1 yeast inh – NALP1 inflammasome inhibitors in reconstituted yeast, colorimetric, S. cerevisiae, triplicate retest. S. cerevisiae NALP1/ASC/caspase-1 growth, X-gal OD620, 72 h. inhibition, % at 10 µM. 280,000 compounds, 0.61% hits. AID 2071, 2009; in the data active = inhibition mostly above about 24%, no sharp cut-off; inactive = mostly below about 32%
# MC4R antag cAMP – MC4R antagonists of cAMP signaling, primary screen, cell-based, TR-FRET, antagonist arm of biased-ligand search; inhibition, % at 6.5 µM; AID 540295, 2011; 360,000 compounds, 0.48% hits; Melanocortin receptor 4 (Homo sapiens), P32245; MC4R-expressing cells, MTII-stimulated cAMP, LANCE TR-FRET;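 active = inhibition above its plate's cutoff, the mean of tested wells on that plate plus 3 SD, cut at about 29% in these data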;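 note: 0% = Melanotan II alone and 100% = Melanotan II plus saturating MCL0020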
# Target sequence (P32245 whole entry, looked up): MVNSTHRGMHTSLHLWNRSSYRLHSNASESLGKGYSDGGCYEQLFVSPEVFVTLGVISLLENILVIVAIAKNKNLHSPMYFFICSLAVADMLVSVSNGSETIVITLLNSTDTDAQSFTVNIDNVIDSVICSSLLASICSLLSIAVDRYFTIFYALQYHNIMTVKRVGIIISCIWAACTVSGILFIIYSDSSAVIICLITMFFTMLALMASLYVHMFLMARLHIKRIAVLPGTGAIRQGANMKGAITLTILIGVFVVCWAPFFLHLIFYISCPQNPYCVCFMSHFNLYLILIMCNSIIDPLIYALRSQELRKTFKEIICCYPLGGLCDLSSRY
#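 Assay system: U2OS-MC4R stable cell line; Also added: Melanotan II; Technique: Eu-cAMP/anti-cAMP TR-FRET, emission 671 nm; Times: 30-min compound, 1-h challenge, 1-h detection, room temperature.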
# Bfl-1 A1 inh – caspase 3/7 activation in MEF A1-2A-BIM cells, primary screen, A1 inhibitor project, cell-based, luminescence, HTS; 330,000 compounds, 0.066% hits; Caspase-Glo 3/7 luminescence, 3 h; percent of clofoctol response, vehicle zero; AID 2462, 2010; caspase activation, % (no concentration beside the values);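 active = over half of replicate activation scores above 10%, or exactly half above 10 with the replicate mean above 10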
# MC4R ag barr – MC4R agonists recruiting beta-arrestin, primary screen, cell-based, luminescence, agonist arm of biased-ligand search; Melanocortin receptor 4 (Homo sapiens), P32245; U2OS MC4R beta-arrestin complementation; percent of melanotan II response, DMSO zero; activation, % at 8.9 µM; 360,000 compounds, 0.98% hits; AID 540308, 2011;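 active = activation above a per-plate cutoff, the mean activation of sample wells on that plate plus 3 SD, cut at about 8% in these data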
# NLRP3 yeast inh – NALP3 inflammasome inhibitors in reconstituted yeast, primary screen, luminescence, uHTS; Yeast reconstituted NLRP3/ASC/caspase-1, beta-gal luminescence, 24 h; inhibition, % at 10 µM; 330,000 compounds, 0.39% hits;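 active = inhibition of 50% or more; inactive = inhibition below 50%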;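 note: plate controls were induced DMSO wells for no effect and uninduced yeast grown without galactose for full effect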
# Tb MetRS conf – T. brucei MetRS inhibitors, confirmation, biochemical, luminescence; 1,400 compounds, 93% hits; shares compounds with TbMetRS inhib; T. brucei MetRS enzyme, luminescence (ATP depletion); inhibition, % at 11.9 µM; in the data active = inhibition above about 7%
# Jurkat tox – Jurkat T cell cytotoxicity, cytotoxicity control for T. brucei MetRS inhibitor project, luminescence, high throughput. shares compounds with TbMetRS inhib. Jurkat cells viability, ATP luminescence. inhibition, % at 8.3 µM. 1,400 compounds, 12% hits. AID 624413, 2012; in the data active = inhibition above about 15%;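 note: 0% = vehicle and 100% = reference inhibitor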
# Tb MetRS inh FP – T. brucei MetRS inhibitors, orthogonal assay for T. brucei MetRS inhibitor project, biochemical, fluorescence polarization; shares compounds with TbMetRS inhib; purified T. brucei MetRS; inhibition, % at 11.9 µM; 1,400 compounds, 44% hits; AID 651607, 2012; in the data active = inhibition above about 17%;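 note: 0% = vehicle wells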
# Starred values were filed as active, the others as inactive; · = no result given.
SMILES,TbMetRS inhib,NALP1 yeast inh,MC4R antag cAMP,Bfl-1 A1 inh,MC4R ag barr,NLRP3 yeast inh,Tb MetRS conf,Jurkat tox,Tb MetRS inh FP
OC(c1cccc(Cl)c1)c1ncc(-c2ccc3ccccc3c2)[nH]1 (stereo not drawn),42.3*,·,4.4,·,2.3,·,73.9*,7.6,46.9*
O=C(NCCNc1ccc(Cl)cc1[N+](=O)[O-])c1ccccc1F,1.9,12.2,-4.8,-0.8,-1.3,32.2,·,·,·
Cc1cc(C)cc(NC(=O)COC(=O)CCn2c(C)csc2=O)c1,-0.4,·,2.1,0.3,-3.5,5.5,·,·,·
c1ccc2c(c1)nc(N1CCOCC1)c1c3ccccc3[nH]c21,11.8*,15.6,-9.1,0.1,-1.5,24.8,3.6,-3.5,5.2
Cc1nnc(NS(=O)(=O)c2ccc(F)cc2)s1,-0.6,·,4.0,·,0.4,·,·,·,·
Cc1ccc(NC(=O)CCNS(=O)(=O)c2cc(Br)cnc2N)cc1Cl,44.0*,21.0,1.4,0.6,-1.0,-10.5,58.4*,7.1,21.5*
O=C(CCCOc1ccc(Cl)cc1Cl)N/N=C/c1ccccc1,12.0*,24.1,15.7,-0.2,-0.5,24.3,39.3*,3.0,34.1*
CC1CN(C(=O)COC(=O)c2ccc3ncsc3c2)CC(C)O1 (stereo not drawn),-0.2,·,-5.6,-0.2,-1.1,8.2,·,·,·
Cc1ccc(C)c(N2CCN(C(=O)Cn3c(=O)oc4cc(S(=O)(=O)N5CCCC5)ccc43)CC2)c1,-0.2,22.3,11.9,0.6,-0.4,-3.8,·,·,·
CCc1nc2c(OCc3cc(Cl)cc(Cl)c3)cccn2c1N(C)C(=O)Nc1ccccc1OC,0.1,·,3.9,·,-2.3,·,·,·,·
Cc1c(C(=O)NCc2ccc(F)cc2)sc(=O)n1Cc1ccc(Cl)c(Cl)c1,0.9,·,11.0,·,3.8,·,·,·,·
Cc1nn(C(=O)CNC(=O)c2ccccc2)c(C)c1C,0.1,-12.1,-0.4,1.9,-0.8,-7.4,·,·,·
CCCCCn1c2c(c(=N)c3ccccc31)CCC2,0.0,0.9,5.7,-0.7,0.0,-8.5,·,·,·
Cc1ccc2[nH]c3c(c2c1)CCc1cn[nH]c1-3,22.4*,9.5,-11.8,0.5,-1.1,-11.5,11.7*,1.8,46.8*
Cc1ccc2[nH]cc(S(=O)(=O)c3ccc(C)c(C)c3)c(=O)c2c1,6.8*,8.8,0.4,-0.1,-0.1,-7.6,38.1*,3.9,8.7
Cc1csc(NC(=O)COc2ccc3c(c2)CCC3)n1,0.1,·,8.8,-11.3,-0.8,27.8,·,·,·
Cc1nnc(NCc2cccc(Cl)c2)c2ccccc12,12.1*,16.4,-0.1,1.6,-0.6,15.6,18.7*,3.2,12.6
Cc1ccc(NS(=O)(=O)c2c(C)[nH]c(C)c2C(=O)N2CCCCC2)c(Cl)c1,8.4*,18.6,8.9,0.0,-1.8,14.6,21.0*,3.0,6.8
O=S(=O)(NCCc1ccccc1)c1cnc(Cl)c(Br)c1,0.8,-4.5,9.0,·,-0.1,26.5,·,·,·
C=CCN1C(=O)C(Cc2ccc(OC)cc2)S/C1=N/N=C/c1ccco1 (stereo not drawn),-0.9,25.4,-0.6,0.1,0.2,18.7,·,·,·
COc1ccc(/C=C/C(=O)OCC(=O)NC2CCCC2)cc1OC,0.2,·,-1.5,-1.1,1.8,8.0,·,·,·
CCOc1ccc(OCCC(=O)OCC(=O)N(CC)c2c(N)n(Cc3ccccc3)c(=O)[nH]c2=O)cc1,-0.4,·,3.5,·,-0.8,·,·,·,·
COc1cccc(CNC(=O)CSc2nnc3c(n2)[nH]c2ccccc23)c1,20.2*,-8.9,-3.1,0.2,-1.9,16.2,64.1*,4.7,35.0*
COc1cc(CNCCN2CCOCC2)ccc1OCc1cccc(Cl)c1,-0.4,8.6,2.7,-0.1,-0.6,17.6,·,·,·
OC(c1cc(F)cc(Cl)c1)c1ncc(-c2ccccc2Cl)[nH]1 (stereo not drawn),23.8*,·,-1.9,·,-1.8,·,58.5*,3.7,24.0*
SMILES,TbMetRS inhib,NALP1 yeast inh,MC4R antag cAMP,Bfl-1 A1 inh,MC4R ag barr,NLRP3 yeast inh,Tb MetRS conf,Jurkat tox,Tb MetRS inh FP
O=C(CC(=O)Nc1cccc(Cl)c1)N/N=C\c1ccccc1,36.2*,29.3,-0.8,0.4,-0.9,4.0,82.1*,-4.0,51.4*
CC1(C(=O)NS(=O)(=O)Cc2cccc(Cl)c2)CCN1C(=O)c1ccc(C2CCCCC2)cc1 (stereo not drawn),0.1,·,7.5,·,-2.0,·,·,·,·
C/C(=C1/SC(=S)N(CCC(=O)O)C1=O)c1ccc(O)cc1,25.9*,-4.2,3.8,-0.3,-2.0,9.3,64.1*,2.5,24.5*
O=[N+]([O-])c1[nH]cnc1/C=C/c1ccccc1,5.6*,-11.3,16.8,-1.2,-1.4,1.9,10.1*,3.8,-0.3
O=C(c1ccco1)N1CCN(C(=O)c2ccc(COc3ccc4c(c3)CCC4)o2)CC1,-1.9,27.8,-5.4,0.4,2.6,19.2,·,·,·
C(=N\Nc1nc2ccccc2[nH]1)/c1cccc2nccnc12,5.9*,·,-12.1,-0.8,0.1,2.9,9.9*,95.8*,25.5*
CN(C)CCNC(=O)c1ccc(COc2ccc(Cl)cc2Cl)cc1,9.7*,10.1,-1.5,1.4,-0.2,5.0,16.3*,26.9*,12.9
Cc1ccc2nc(COC(=O)c3cnccn3)cc(=O)n2c1,-0.1,·,7.7,0.2,-0.8,-0.7,·,·,·
